From PubChem BioAssay AID488843 (Broad Institute, 2010)
The source made the active and inactive calls.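 How the source made its calls: active means compound whose fitted half-maximal VEGF mRNA rise lies within ten times its top tested dose; inconclusive means flat response of 30 to 70% or a poor curve fit; inactive means the rest, including reverse-direction effects.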

system: U2OS VEGF mRNA induction, RT-PCR; experiment: VEGF mRNA induction via HIF pathway, dose response, cell-based, U2OS, RT-PCR, dry powder (AID 488843); details: not given
Outline: (§1)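 Material: U2OS human osteosarcoma cells, endogenous VEGF-A mRNA expression; Medium: DMEM without phenol red plus 10% FBS; Compound: dose-response series of compounds, pinned in duplicate; Times: 24 h pre-growth, 24 h treatment, 37 °C; Signal: multiplex TaqMan RT-qPCR, VEGF-A FAM, beta-actin VIC; Benchmarks: DMSO wells as negative reference.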

| Compound | AC50 [µM] |
| --- | --- |
| CCCCNC(=O)c1cc(-c2ccccc2)on1 | 12.4 |
| c1ccc(-c2nnc(Nc3nc(-c4ccccn4)nnc3-c3ccccc3)s2)cc1 | 2.81 |
| O=C(NCCCO)c1cc(-c2ccccc2)on1 | 22.3 |
| C=CCNc1nc(-c2ccccn2)nnc1-c1ccccc1 | 7 |
| c1ccc(-c2csc(Nc3nc(-c4ccccn4)nnc3-c3ccccc3)n2)cc1 | 2.69 |
| OCC1CCN(c2nc(-c3ccccn3)nnc2-c2ccccc2)CC1 | 11.1 |
| c1ccc(-c2cnc(Nc3nc(-c4ccccn4)nnc3-c3ccccc3)s2)cc1 | 4.96 |
| Cc1ccc(Nc2nc(-c3ccccn3)nnc2-c2ccccc2)cn1 | 8.83 |
| OCCCNc1nc(-c2ccccn2)nnc1-c1ccccc1 | 10.7 |
| O=C(NCCCN1CCOCC1)c1cc(-c2ccccc2)on1 | 30.7 |
| c1ccc(-c2nnc(-c3ccccn3)nc2NCC2CC2)cc1 | 8.4 |
| CN(C)c1nc(-c2ccccn2)nnc1-c1ccccc1 | 6.38 |
| c1ccc(-c2nnc(-c3ccccn3)nc2NCCCN2CCOCC2)cc1 | 9.7 |
| c1ccc(-c2nnc(-c3ccccn3)nc2NCC2CCCCC2)cc1 | 3.04 |
| Cc1ccc(CNc2nc(-c3ccccn3)nnc2-c2ccccc2)cc1 | 3.46 |
| c1ccc(-c2nnc(-c3ccccn3)nc2N2CCN(c3ccncc3)CC2)cc1 | 7.31 |
| Cn1c(-c2ccccc2)cnc1Nc1nc(-c2ccccn2)nnc1-c1ccccc1 | 5.34 |

| Compound | AC50 [µM] |
| --- | --- |
| c1ccc(-c2nnc(-c3ccccn3)nc2N2CCC(N3CCOCC3)CC2)cc1 | 8.46 |
| Cc1cccc(CNc2nc(-c3ccccn3)nnc2-c2ccccc2)c1 | 3.83 |
| CC(C)(C)CCNc1nc(-c2ccccn2)nnc1-c1ccccc1 | 3.58 |
| c1ccc(-c2nnc(-c3ccccn3)nc2Nc2cnc3ccccc3n2)cc1 | 4.81 |
| c1ccc(-c2nnc(-c3ccccn3)nc2Nc2nc3ccccc3s2)cc1 | 1.71 |
| O=C(NCCN1CCOCC1)c1cc(-c2ccccc2)on1 | 19.6 |
| c1ccc(CNc2nc(-c3ccccn3)nnc2-c2ccccc2)cc1 | 7.55 |
| Cc1ccc(NC(=O)c2cc(-c3ccccc3)on2)cn1 | 38 |
| Cc1ccccc1CNc1nc(-c2ccccn2)nnc1-c1ccccc1 | 5.64 |
| Cc1cccc(Nc2nc(-c3ccccn3)nnc2-c2ccccc2)n1 | 12.9 |
| c1ccc(-c2nnc(-c3ccccn3)nc2NCCN2CCOCC2)cc1 | 8.52 |
| CN1CCN(c2nc(-c3ccccn3)nnc2-c2ccccc2)CC1 | 8.76 |
| O=C(NCCCn1ccnc1)c1cc(-c2ccccc2)on1 | 16 |
| O=C(NCCCCO)c1cc(-c2ccccc2)on1 | 8.59 |
| O=C(NCC1CC1)c1cc(-c2ccccc2)on1 | 14.4 |
| O=C(Nc1ccc2ccccc2n1)c1cc(-c2ccccc2)on1 | 7.99 |

system: not listed separately; experiment: as above; details: U2OS VEGF mRNA induction, RT-PCR; at 38 µM (top of the series)
Outline: as §1

| Compound | activation (VEGF mRNA increase) |
| --- | --- |
| O=C(NCCN1CCCCC1)c1cc(-c2ccccc2)on1 | 14.3% (inactive) |
| Cc1ccc(CNC(=O)c2cc(-c3ccccc3)on2)cc1 | -3.43% (inactive) |
| O=C(Nc1nnc(-c2ccccc2)s1)c1cc(-c2ccccc2)on1 | 3.52% (inactive) |
| CN1CCN(C(=O)c2cc(-c3ccccc3)on2)CC1 | -1.09% (inactive) |
| O=C(NC1Cc2ccccc2C1)c1cc(-c2ccccc2)on1 | -0.187% (inactive) |
| O=C(c1cc(-c2ccccc2)on1)N1CCC(N2CCCC2)CC1 | 9.95% (inactive) |
| O=C(Nc1cnc2ccccc2c1)c1cc(-c2ccccc2)on1 | 3.98% (inactive) |
| O=C(c1cc(-c2ccccc2)on1)N1CCc2cccnc21 | 5.19% (inactive) |
| O=C(Nc1nc(-c2ccccc2)cs1)c1cc(-c2ccccc2)on1 | 3.91% (inactive) |
| Cc1cccc(NC(=O)c2cc(-c3ccccc3)on2)n1 | -4.09% (inactive) |
| O=C(Nc1ncc2ccccc2n1)c1cc(-c2ccccc2)on1 | 17.1% (inactive) |
| O=C(NCC1CCCCC1)c1cc(-c2ccccc2)on1 | -2.06% (inactive) |
| O=C(c1cc(-c2ccccc2)on1)N1CCN(c2ccncc2)CC1 | 34.7% (inactive) |
| CC(C)(C)CCNC(=O)c1cc(-c2ccccc2)on1 | 13.5% (inactive) |
| Cc1ccccc1CNC(=O)c1cc(-c2ccccc2)on1 | 22.6% (inactive) |
| CN(C)CCNC(=O)c1cc(-c2ccccc2)on1 | 4% (inactive) |
| O=C(Nc1nc2ccccc2s1)c1cc(-c2ccccc2)on1 | 4.08% (inactive) |
| Cc1cccc(CNC(=O)c2cc(-c3ccccc3)on2)c1 | 11.8% (inactive) |
| O=C(NC1CCc2ccccc2C1)c1cc(-c2ccccc2)on1 (centres undefined) | 14.2% (inactive) |
| O=C(Nc1cn2ccccc2n1)c1cc(-c2ccccc2)on1 | 20.3% (inactive) |
| Cn1c(-c2ccccc2)cnc1NC(=O)c1cc(-c2ccccc2)on1 | -1.36% (inactive) |
| O=C(NCc1ccccc1)c1cc(-c2ccccc2)on1 | 12.2% (inactive) |
| O=C(c1cc(-c2ccccc2)on1)N1CCC(CO)CC1 | 14.4% (inactive) |
| O=C(Nc1ncc(-c2ccccc2)o1)c1cc(-c2ccccc2)on1 | 1.3% (inactive) |
| Cn1c(NC(=O)c2cc(-c3ccccc3)on2)nc2ccccc21 | 2.87% (inactive) |
| O=C(c1cc(-c2ccccc2)on1)N1CCC(N2CCOCC2)CC1 | 13% (inactive) |
